What was measured:
[1] = biological target: T1, Insulin-like growth factor 1 receptor (Homo sapiens, UniProt P08069); assay: Inhibition of GST-tagged IGF1R (957-1367) expressed in baculovirus by time-resolved fluorescence assay
[2] = biological target: Receptor tyrosine-protein kinase erbB-4 (Homo sapiens, UniProt Q15303); assay: Inhibition of ErbB4
[3] = biological target: Mitogen-activated protein kinase 14 (Homo sapiens, UniProt Q16539); assay: Inhibition of p38alpha
[4] = biological target: Serine/threonine-protein kinase B-raf (Homo sapiens, UniProt P15056, V600E); assay: Inhibition of B-raf V600E mutant
[5] = biological target: Tyrosine-protein kinase Lck (Homo sapiens, UniProt P06239); assay: Inhibition of LCK
Aurora kinase A = biological target: T2, Aurora kinase A (Homo sapiens, UniProt O14965); assay: Inhibition of Aurora A
T2 sequence (O14965 whole entry): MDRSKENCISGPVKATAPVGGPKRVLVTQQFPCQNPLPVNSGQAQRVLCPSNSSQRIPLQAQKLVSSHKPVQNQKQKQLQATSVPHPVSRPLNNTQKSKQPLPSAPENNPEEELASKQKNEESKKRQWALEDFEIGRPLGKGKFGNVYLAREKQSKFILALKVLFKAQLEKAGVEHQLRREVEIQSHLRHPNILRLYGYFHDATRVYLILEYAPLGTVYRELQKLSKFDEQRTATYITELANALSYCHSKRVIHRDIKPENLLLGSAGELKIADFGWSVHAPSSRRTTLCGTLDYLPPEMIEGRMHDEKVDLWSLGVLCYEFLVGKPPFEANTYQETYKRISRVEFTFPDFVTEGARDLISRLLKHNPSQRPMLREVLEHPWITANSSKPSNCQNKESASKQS

Aurora kinase B = Aurora kinase B (Homo sapiens, UniProt Q96GD4); assay: Inhibition of Aurora B
[6] = biological target: Epidermal growth factor receptor (Homo sapiens, UniProt P00533); assay: Inhibition of EGFR
Insulin receptor [7] = biological target: T3, Insulin receptor (Homo sapiens, UniProt P06213); assay: Inhibition of GST-tagged insulin receptor expressed in baculovirus by time-resolved fluorescence assay
How it was run: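 GST-tagged IR intracellular domain (aa 979–1382), baculovirus-expressed, activated at 2.7 µM with 2 mM ATP in 50 mM Hepes pH 7.5, 10 mM MgCl2, BSA. Phosphopeptide by TRF with streptavidin-allophycocyanin and Eu-anti-phosphotyrosine. n ≥ 2.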

[8] = biological target: Receptor tyrosine-protein kinase erbB-2 (Homo sapiens, UniProt P04626); assay: Inhibition of ErbB2
[9] = biological target: T1, Insulin-like growth factor 1 receptor; assay: Inhibition of human IGF1R autophosphorylation in transfected mouse NIH3T3 cells; format: cell-based
Mus musculus [10] = assay: Dose normalized AUC (0 to 6 hrs) in po dosed mouse; format: ADME, organism-based; design: time < 6 hr, route oral; conditions: in vivo
How it was run: (§1)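 Oral dosing in mice; dose-normalized AUC in ng h/mL/(mg/kg) calculated over 0–6 h.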

[11] = Clearance in po dosed mouse; format: ADME, organism-based; conditions: in vivo
Mus musculus [12] = assay: Dose normalized AUC (0 to 6 hrs) in mouse at 7.3 mg/kg, po; format: ADME, organism-based; design: time < 6 hr, dose 7.3 mg/kg, route oral; conditions: in vivo; how it was run: as §1
Insulin receptor [13] = biological target: T3, Insulin receptor; assay: Binding affinity to insulin receptor by liquid scintillation counting; conditions: read-out: Ki(app)
How it was run: (§2)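 Activated IGF-1R or IR kinase domains (pre-activated at 500 nM with 1 mM ATP for 30 min in pH 7.2 Hepes/MgCl2/BSA buffer with phosphatase inhibitors) were used at 0.5 nM final. Enzyme and ATP were pre-incubated with inhibitor for 6 h. […] Product was filter-captured and scintillation-counted. IC50 was converted to apparent Ki by Cheng–Prusoff.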

[14] = biological target: T1, Insulin-like growth factor 1 receptor; assay: Binding affinity to IGF1R by liquid scintillation counting; conditions: read-out: Ki(app); how it was run: as §2
[15] = Clearance in Sprague-Dawley rat at 3 mg/kg, po; format: ADME, organism-based; design: dose 3 mg/kg, route oral; conditions: in vivo
How it was run: (§3)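 Compound given as solution in 1.0% DMSO, 20% Captisol in saline (IV) or water (PO); dog PO given as partial suspension. IV doses 0.6–1.3 mg/kg, PO 2.1–7.2 mg/kg by species. Male Sprague–Dawley rats, male beagle dogs, male cynomolgus monkeys. Data over 0–24 h; dose-normalized AUC as ng h/mL/(mg/kg).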

[16] = Oral bioavailability in cynomolgus monkey at 2.1 mg/kg; format: ADME, organism-based, Macaca fascicularis; conditions: in vivo; how it was run: as §3
[17] = Clearance in cynomolgus monkey at 2.1 mg/kg, po; format: ADME, organism-based, Macaca fascicularis; design: dose 2.1 mg/kg, route oral; conditions: in vivo; how it was run: as §3
Insulin receptor [18] = biological target: T3, Insulin receptor; assay: Inhibition of human insulin receptor autophosphorylation in transfected mouse NIH3T3 cells; format: cell-based
How it was run: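 NIH-3T3 cells expressing human IR were grown on collagen-coated plates for 24 h, then given inhibitor or DMSO. After 2 h they were stimulated with bovine insulin for 15 min and lysed in RIPA. Lysates were captured overnight at 4 °C on anti-IRβ plates. Phospho-IR was detected by Eu-phosphotyrosine antibody time-resolved fluorescence (340/615 nm), and total IR by anti-IR. IC50 was taken from the phospho/total ratio curves.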

Rattus norvegicus [19] = assay: Dose normalized AUC in Sprague-Dawley rat at 3 mg/kg, po; format: ADME, organism-based; design: dose 3 mg/kg, route oral; conditions: in vivo; how it was run: as §3
Rattus norvegicus [20] = assay: Volume of distribution at steady state in Sprague-Dawley rat at 3 mg/kg, po; format: ADME, organism-based; design: dose 3 mg/kg, route oral; conditions: in vivo; how it was run: as §3
[21] = Oral bioavailability in Sprague-Dawley rat at 3 mg/kg; format: ADME, organism-based; conditions: in vivo; how it was run: as §3
Cynomolgus monkey [22] = assay: Dose normalized AUC in cynomolgus monkey at 2.1 mg/kg, po; format: ADME, organism-based, Macaca fascicularis; design: dose 2.1 mg/kg, route oral; conditions: in vivo; how it was run: as §3
[23] = Antiproliferative activity against human TC71 cells after 72 hrs by Celltiter assay; format: functional, cell-based; conditions: TC-71, 72 h
How it was run: (§4)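 Cells seeded in 96-well dishes and incubated overnight at 37 °C, then exposed to a range of inhibitor concentrations for 72 h. Proliferation read by CellTiter-Glo luminescence per manufacturer's protocol. IC50 from 4-parameter curve fit.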

A549 = assay: Antiproliferative activity against human A549 cells after 72 hrs by Celltiter assay; format: functional, cell-based; conditions: A549, 72 h; how it was run: as §4
HFF = assay: Antiproliferative activity against HFF cells after 72 hrs by Celltiter assay; format: cell-based; conditions: Homo sapiens; how it was run: as §4
COLO 205 = assay: Antiproliferative activity against human COLO205 cells after 72 hrs by Celltiter assay; format: functional, cell-based; conditions: COLO 205, 72 h; how it was run: as §4
LP-1 = assay: Antiproliferative activity against human LP-1 cells after 72 hrs by Celltiter assay; format: functional, cell-based; conditions: LP-1, 72 h; how it was run: as §4
[24] = Antiproliferative activity against human SK-ES cells after 72 hrs by Celltiter assay; format: functional, cell-based; how it was run: as §4
[25] = Antiproliferative activity against human NCI-H929 cells after 72 hrs by Celltiter assay; format: functional, cell-based; conditions: NCI-H929, 72 h; how it was run: as §4
[26] = Clearance in Beagle dog at 7.2 mg/kg, po; format: ADME, organism-based, Canis lupus familiaris; design: dose 7.2 mg/kg, route oral; conditions: in vivo; how it was run: as §3
[27] = Oral bioavailability in Beagle dog at 7.2 mg/kg; format: ADME, organism-based, Canis lupus familiaris; conditions: in vivo; how it was run: as §3
Cynomolgus monkey [28] = assay: Volume of distribution at steady state in cynomolgus monkey at 2.1 mg/kg, po; format: ADME, organism-based, Macaca fascicularis; design: dose 2.1 mg/kg, route oral; conditions: in vivo; how it was run: as §3
Canis familiaris [29] = assay: Volume of distribution at steady state in Beagle dog at 7.2 mg/kg, po; format: ADME, organism-based, Canis lupus familiaris; design: dose 7.2 mg/kg, route oral; conditions: in vivo; how it was run: as §3
Canis familiaris [30] = assay: Dose normalized AUC in Beagle dog at 7.2 mg/kg, po; format: ADME, organism-based, Canis lupus familiaris; design: dose 7.2 mg/kg, route oral; conditions: in vivo; how it was run: as §3

Chain of Epidermal growth factor receptor (P00533 whole entry): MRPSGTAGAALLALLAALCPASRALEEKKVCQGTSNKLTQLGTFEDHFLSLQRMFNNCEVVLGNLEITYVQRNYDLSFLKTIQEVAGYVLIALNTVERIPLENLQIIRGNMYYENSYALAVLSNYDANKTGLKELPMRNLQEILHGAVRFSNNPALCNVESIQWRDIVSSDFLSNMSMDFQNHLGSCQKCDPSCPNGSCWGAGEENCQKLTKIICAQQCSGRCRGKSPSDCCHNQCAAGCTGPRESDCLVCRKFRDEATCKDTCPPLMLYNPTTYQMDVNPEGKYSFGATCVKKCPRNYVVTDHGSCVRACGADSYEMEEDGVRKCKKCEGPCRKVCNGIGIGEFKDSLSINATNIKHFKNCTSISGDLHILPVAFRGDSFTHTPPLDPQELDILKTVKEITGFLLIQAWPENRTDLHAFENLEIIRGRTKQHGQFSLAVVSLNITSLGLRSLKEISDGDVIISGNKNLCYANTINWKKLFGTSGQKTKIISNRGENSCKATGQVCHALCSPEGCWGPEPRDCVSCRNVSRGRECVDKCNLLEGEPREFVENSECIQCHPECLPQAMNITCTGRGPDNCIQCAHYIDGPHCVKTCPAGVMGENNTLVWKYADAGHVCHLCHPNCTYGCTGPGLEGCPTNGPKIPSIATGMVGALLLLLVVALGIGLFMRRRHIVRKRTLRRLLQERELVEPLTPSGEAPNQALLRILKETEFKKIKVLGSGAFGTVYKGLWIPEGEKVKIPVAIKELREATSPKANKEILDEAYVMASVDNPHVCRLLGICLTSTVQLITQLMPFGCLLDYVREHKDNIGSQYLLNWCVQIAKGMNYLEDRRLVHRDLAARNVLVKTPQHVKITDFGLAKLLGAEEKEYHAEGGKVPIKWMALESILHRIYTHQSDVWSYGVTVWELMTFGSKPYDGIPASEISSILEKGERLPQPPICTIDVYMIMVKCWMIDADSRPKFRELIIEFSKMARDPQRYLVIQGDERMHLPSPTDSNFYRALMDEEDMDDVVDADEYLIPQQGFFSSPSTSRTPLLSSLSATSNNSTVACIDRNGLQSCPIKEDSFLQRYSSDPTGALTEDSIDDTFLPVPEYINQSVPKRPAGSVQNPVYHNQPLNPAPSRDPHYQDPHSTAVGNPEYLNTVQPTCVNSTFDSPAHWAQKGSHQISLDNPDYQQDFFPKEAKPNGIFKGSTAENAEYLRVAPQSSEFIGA
T1 sequence (P08069 31-736 limits assumed): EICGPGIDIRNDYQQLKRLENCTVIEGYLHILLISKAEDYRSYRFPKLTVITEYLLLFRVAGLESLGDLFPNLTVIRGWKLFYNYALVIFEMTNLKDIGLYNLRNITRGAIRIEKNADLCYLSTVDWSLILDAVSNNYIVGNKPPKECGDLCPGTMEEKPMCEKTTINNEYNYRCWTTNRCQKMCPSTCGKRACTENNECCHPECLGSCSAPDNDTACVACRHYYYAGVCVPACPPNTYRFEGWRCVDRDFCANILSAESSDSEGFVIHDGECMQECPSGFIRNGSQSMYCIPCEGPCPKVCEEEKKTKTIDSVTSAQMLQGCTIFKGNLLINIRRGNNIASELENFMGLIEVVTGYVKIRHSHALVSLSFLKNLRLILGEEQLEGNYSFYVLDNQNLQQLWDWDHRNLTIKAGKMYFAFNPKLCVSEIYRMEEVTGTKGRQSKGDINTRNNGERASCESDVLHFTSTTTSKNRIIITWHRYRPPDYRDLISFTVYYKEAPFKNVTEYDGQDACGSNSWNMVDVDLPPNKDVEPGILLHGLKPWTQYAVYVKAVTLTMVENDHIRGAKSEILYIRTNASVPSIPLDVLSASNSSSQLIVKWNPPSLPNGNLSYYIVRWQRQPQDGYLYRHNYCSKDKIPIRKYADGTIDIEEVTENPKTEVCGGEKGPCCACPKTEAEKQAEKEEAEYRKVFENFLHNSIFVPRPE
T1 sequence (P08069 741-1367 limits assumed): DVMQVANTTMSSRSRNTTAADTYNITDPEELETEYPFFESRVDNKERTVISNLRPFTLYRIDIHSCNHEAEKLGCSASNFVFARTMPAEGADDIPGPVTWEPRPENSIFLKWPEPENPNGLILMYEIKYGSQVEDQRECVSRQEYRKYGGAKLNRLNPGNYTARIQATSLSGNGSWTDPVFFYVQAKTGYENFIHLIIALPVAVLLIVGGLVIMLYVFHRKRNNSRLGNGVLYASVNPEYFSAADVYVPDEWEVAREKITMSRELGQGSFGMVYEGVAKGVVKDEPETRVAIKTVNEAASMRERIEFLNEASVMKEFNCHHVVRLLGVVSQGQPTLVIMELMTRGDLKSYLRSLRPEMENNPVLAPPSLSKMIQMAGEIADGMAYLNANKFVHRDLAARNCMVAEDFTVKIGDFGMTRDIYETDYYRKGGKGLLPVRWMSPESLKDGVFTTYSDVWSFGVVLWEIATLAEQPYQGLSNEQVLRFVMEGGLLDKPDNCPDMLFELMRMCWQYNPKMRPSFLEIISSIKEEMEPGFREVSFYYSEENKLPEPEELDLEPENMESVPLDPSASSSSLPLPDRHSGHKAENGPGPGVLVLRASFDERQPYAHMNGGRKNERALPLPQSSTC
Chain of Receptor tyrosine-protein kinase erbB-2 (P04626 whole entry): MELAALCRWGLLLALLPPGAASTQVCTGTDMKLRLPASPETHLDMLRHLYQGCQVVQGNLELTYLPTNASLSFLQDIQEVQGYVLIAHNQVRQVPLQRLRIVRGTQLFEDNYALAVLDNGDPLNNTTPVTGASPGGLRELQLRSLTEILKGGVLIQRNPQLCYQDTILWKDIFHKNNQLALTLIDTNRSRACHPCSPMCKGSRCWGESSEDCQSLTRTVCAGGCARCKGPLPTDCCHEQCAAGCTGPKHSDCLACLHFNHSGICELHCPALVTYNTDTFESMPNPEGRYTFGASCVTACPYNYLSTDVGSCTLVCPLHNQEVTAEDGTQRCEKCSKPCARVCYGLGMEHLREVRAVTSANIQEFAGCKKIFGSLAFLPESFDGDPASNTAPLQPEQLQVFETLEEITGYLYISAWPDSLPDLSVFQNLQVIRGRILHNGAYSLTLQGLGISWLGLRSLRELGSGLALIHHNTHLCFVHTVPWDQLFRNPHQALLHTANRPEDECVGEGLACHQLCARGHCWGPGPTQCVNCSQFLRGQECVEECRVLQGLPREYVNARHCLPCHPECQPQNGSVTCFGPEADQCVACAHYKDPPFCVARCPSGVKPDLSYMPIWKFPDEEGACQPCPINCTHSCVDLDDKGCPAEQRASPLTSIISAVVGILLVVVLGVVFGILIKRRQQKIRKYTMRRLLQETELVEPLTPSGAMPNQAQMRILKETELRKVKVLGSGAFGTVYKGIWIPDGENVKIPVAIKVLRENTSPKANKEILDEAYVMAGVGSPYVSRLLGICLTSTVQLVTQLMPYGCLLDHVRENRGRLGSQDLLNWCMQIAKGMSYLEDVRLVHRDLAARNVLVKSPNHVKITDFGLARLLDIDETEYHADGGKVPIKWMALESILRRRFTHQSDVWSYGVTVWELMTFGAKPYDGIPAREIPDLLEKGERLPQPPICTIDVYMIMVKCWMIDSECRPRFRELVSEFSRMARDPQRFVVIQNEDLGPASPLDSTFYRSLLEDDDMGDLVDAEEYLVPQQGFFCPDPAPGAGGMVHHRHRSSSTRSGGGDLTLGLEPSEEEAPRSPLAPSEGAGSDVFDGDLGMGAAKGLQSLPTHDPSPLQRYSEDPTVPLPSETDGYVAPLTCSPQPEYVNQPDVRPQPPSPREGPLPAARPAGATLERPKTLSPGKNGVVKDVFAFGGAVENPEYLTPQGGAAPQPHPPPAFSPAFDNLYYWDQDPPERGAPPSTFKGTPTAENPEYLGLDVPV
Chain of Receptor tyrosine-protein kinase erbB-4 (Q15303 whole entry): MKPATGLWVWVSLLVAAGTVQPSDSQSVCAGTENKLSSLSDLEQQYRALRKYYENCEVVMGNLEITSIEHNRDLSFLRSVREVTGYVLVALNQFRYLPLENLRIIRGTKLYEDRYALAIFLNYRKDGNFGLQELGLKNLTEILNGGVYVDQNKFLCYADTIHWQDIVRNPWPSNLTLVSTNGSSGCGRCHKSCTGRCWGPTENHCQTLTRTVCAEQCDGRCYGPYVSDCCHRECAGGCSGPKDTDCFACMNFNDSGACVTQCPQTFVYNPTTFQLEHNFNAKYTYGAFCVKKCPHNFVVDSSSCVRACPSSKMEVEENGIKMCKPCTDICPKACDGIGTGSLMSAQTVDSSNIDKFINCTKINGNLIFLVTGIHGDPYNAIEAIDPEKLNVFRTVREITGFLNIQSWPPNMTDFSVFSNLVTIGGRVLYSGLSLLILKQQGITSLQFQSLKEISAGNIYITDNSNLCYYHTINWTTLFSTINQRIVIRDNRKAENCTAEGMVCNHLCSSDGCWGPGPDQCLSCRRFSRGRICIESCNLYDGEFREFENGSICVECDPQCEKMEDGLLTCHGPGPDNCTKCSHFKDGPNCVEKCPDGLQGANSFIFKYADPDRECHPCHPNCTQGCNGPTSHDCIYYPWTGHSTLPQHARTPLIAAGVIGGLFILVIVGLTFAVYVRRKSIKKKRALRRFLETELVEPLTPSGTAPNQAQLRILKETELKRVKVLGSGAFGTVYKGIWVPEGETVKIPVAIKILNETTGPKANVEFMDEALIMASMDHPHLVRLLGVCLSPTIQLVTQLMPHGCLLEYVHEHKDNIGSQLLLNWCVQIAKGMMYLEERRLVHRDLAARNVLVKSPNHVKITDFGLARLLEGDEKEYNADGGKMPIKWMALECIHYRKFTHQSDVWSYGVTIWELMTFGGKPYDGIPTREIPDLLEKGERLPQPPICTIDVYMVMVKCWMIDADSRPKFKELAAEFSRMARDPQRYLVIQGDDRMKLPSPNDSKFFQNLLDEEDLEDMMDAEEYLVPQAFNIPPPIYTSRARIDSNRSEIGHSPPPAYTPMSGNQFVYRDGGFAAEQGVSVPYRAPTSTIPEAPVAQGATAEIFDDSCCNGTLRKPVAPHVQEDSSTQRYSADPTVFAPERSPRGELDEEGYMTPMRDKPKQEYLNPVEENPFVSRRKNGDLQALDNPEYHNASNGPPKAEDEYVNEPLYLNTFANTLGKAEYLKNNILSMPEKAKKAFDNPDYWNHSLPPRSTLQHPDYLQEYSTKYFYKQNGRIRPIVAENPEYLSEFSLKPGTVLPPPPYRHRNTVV

CCc1cc(Nc2nccc(-c3c(-c4cccc(C(=O)Nc5c(F)cccc5F)c4)nc4ccccn34)n2)c(OC)cc1N1CCC(N2CCN(S(C)(=O)=O)CC2)CC1
IC50 [1]: 7 nM
IC50 [2]: 140 nM
IC50 [3]: 1800 nM
IC50 [4]: 320 nM
IC50 [5]: 710 nM
IC50 (Aurora kinase A): > 9500 nM
IC50 (Aurora kinase B): 1300 nM
IC50 [6]: 22 nM
IC50 (Insulin receptor [7]): 7 nM
IC50 [8]: 54 nM

COc1cc(N2CCC(N3C[C@@H](C)O[C@@H](C)C3)CC2)ccc1Nc1nccc(-c2c(-c3cccc(C(=O)Nc4c(F)cccc4F)c3)nc3ccccn23)n1
IC50 [1]: 4 nM
IC50 [9]: 68 nM
AUC (Mus musculus [10]): 549 ng·h/mL

O=C(Nc1c(F)cccc1F)c1cccc(-c2nc3ccccn3c2-c2ccnc(Nc3ccc(N4CCC(N5CCCCC5)CC4)cc3)n2)c1
IC50 [1]: 2 nM
IC50 [9]: 87 nM

COc1cc(N2CCC(N3CCN(C(C)=O)CC3)CC2)ccc1Nc1nccc(-c2c(-c3cccc(C(=O)Nc4c(F)cccc4F)c3)nc3ccccn23)n1
IC50 [1]: 3 nM
IC50 [9]: 65 nM
AUC (Mus musculus [10]): 216 ng·h/mL

COc1cc(N2CCC(N3CCCCC3)CC2)ccc1Nc1nccc(-c2c(-c3cccc(C(=O)Nc4c(F)cccc4F)c3)nc3ccccn23)n1
IC50 [1]: 2 nM
CL/F [11]: 13.4 mL/min/kg
AUC (Mus musculus [12]): 239 ng·h/mL
IC50 [9]: 38 nM

COc1cc(N2CCC(N3CCN(S(C)(=O)=O)CC3)CC2)ccc1Nc1nccc(-c2c(-c3cccc(C(=O)Nc4c(F)cccc4F)c3)nc3ccccn23)n1
IC50 [1]: 5 nM
Ki (Insulin receptor [13]): 2.2 nM
IC50 [2]: 74 nM
CL/F [11]: 13.6 mL/min/kg
IC50 [3]: 440 nM
IC50 [4]: 80 nM
IC50 [5]: 1200 nM
IC50 (Aurora kinase A): 1600 nM
Ki [14]: 5.2 nM
IC50 (Aurora kinase B): 200 nM
IC50 [9]: 36 nM
IC50 [6]: 57 nM
IC50 (Insulin receptor [7]): 5 nM
IC50 [8]: 72 nM
AUC (Mus musculus [10]): 1060 ng·h/mL

COc1cc(N2CCC(N3CC[C@@H](F)C3)CC2)ccc1Nc1nccc(-c2c(-c3cccc(C(=O)Nc4c(F)cccc4F)c3)nc3ccccn23)n1
IC50 [1]: 2 nM
IC50 [9]: 40 nM
AUC (Mus musculus [10]): 494 ng·h/mL

COc1cc(N2CCC(N3CCOCC3)CC2)ccc1Nc1nccc(-c2c(-c3cccc(C(=O)Nc4c(F)cccc4F)c3)nc3ccccn23)n1
IC50 [1]: 2 nM
IC50 [9]: 41 nM
AUC (Mus musculus [10]): 276 ng·h/mL

COc1cc(N2CCC(N3CCN(C)CC3)CC2)ccc1Nc1nccc(-c2c(-c3cccc(C(=O)Nc4c(F)cccc4F)c3)nc3ccccn23)n1
IC50 [1]: 2 nM
IC50 [9]: 28 nM
AUC (Mus musculus [10]): 203 ng·h/mL

COc1cc(N2CCC(N3CCCC3)CC2)ccc1Nc1nccc(-c2c(-c3cccc(C(=O)Nc4c(F)cccc4F)c3)nc3ccccn23)n1
IC50 [1]: 2 nM
IC50 [9]: 38 nM
AUC (Mus musculus [10]): 121 ng·h/mL

CN(C)CCOc1cccc(Nc2nccc(-c3c(-c4cccc(C(=O)Nc5c(F)cccc5F)c4)nc4ccccn34)n2)c1
IC50 [1]: 1 nM
IC50 [9]: 177 nM

CCc1cc(Nc2nccc(-c3c(-c4ccc(OC)c(C(=O)Nc5c(F)cccc5F)c4)nc4ccccn34)n2)c(OC)cc1N1CCC(N2CCN(S(C)(=O)=O)CC2)CC1
CL/F [15]: 5.8 mL/min/kg
bioavailability [16]: 97%
CL/F [17]: 13.9 mL/min/kg
IC50 (Insulin receptor [18]): 19 nM
AUC (Rattus norvegicus [19]): 1220 ng·h/mL
IC50 [1]: 27 nM
Ki (Insulin receptor [13]): 1.3 nM
Vdss (Rattus norvegicus [20]): 7.5 L/kg
bioavailability [21]: 63%
IC50 [2]: > 25000 nM
IC50 [3]: 11000 nM
AUC (Cynomolgus monkey [22]): 1070 ng·h/mL
IC50 [4]: > 2000 nM
IC50 [23]: 35 nM
IC50 [5]: > 3000 nM
IC50 (A549): > 20000 nM
IC50 (HFF): > 20000 nM
IC50 (Aurora kinase A): > 1500 nM
IC50 (COLO 205): 124 nM
IC50 (LP-1): 104 nM
Ki [14]: 1.6 nM
IC50 [24]: 61 nM
IC50 (Aurora kinase B): 4500 nM
IC50 [25]: 81 nM
IC50 [9]: 22 nM
CL/F [26]: 8.7 mL/min/kg
bioavailability [27]: 47%
Vdss (Cynomolgus monkey [28]): 9.8 L/kg
IC50 [6]: > 10000 nM
IC50 (Insulin receptor [7]): 25 nM
Vdss (Canis familiaris [29]): 4.7 L/kg
IC50 [8]: > 10000 nM
AUC (Canis familiaris [30]): 870 ng·h/mL

Source: ChEMBL document CHEMBL1143280, “Discovery and optimization of imidazo[1,2-a]pyridine inhibitors of insulin-like growth factor-1 receptor (IGF-1R)” (Bioorg Med Chem Lett, 2009)
